Source: ChEMBL document CHEMBL3351752, “Discovery and in vivo evaluation of alcohol-containing benzothiazoles as potent dual-targeting bacterial DNA supercoiling inhibitors” (Bioorg Med Chem Lett, 2014)
Converted amounts (≈) assume the structure as drawn.

Legend:
Staphylococcus aureus [1] = assay: Antibacterial activity against Staphylococcus aureus ATCC 29213 assessed as growth inhibition; type: functional
Streptococcus pyogenes [2] = assay: Antibacterial activity against Streptococcus pyogenes 51339 assessed as growth inhibition; type: functional
Haemophilus influenzae = assay: Antibacterial activity against Haemophilus influenzae 49247 assessed as growth inhibition; type: functional
Staphylococcus aureus [3] = assay: Antibacterial activity against Staphylococcus aureus ATCC 29213 assessed as growth inhibition in presence of 50% horse serum; type: functional
Staphylococcus aureus [4] = assay: Inhibition of Staphylococcus aureus DNA gyrase ATPase subunit GyrA2/GyrB2 after 60 mins by malachite green staining assay
[5] = Fraction unbound in mouse plasma by ultracentrifugation; type: ADME, cell-free
How it was run: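 Compound at 10 µM (1% DMSO) was equilibrated in neat plasma at 37 °C for 60 min. Duplicate aliquots were ultracentrifuged at 250,000g for 4.2 h at 37 °C. Free compound in the plasma-water supernatant was compared with uncentrifuged samples incubated alike. Uncentrifuged samples kept at 20 °C checked degradation, and diltiazem served as stability control. Analysis was by LCMS.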

Staphylococcus aureus [6] = assay: Antimicrobial activity against Staphylococcus aureus harboring GyrB T173N mutant assessed as growth inhibition; type: functional
Streptococcus pyogenes [7] = assay: Antimicrobial activity against Streptococcus pyogenes harboring ParE A53S mutant assessed as growth inhibition; type: functional

Row | SMILES | MIC (Staphylococcus aureus [1]) [µg/mL] | MIC (Streptococcus pyogenes [2]) [µg/mL] | MIC (Haemophilus influenzae) [µg/mL] | MIC (Staphylococcus aureus [3]) [µg/mL] | inhibitory concentration (Staphylococcus aureus [4]) [µg/mL] | fraction unbound [5] | MIC (Staphylococcus aureus [6]) [µg/mL] | MIC (Streptococcus pyogenes [7]) [µg/mL]
1 | CCNC(=O)Nc1nc2cc(-c3cnc(C(C)(C)O)nc3)cc(-c3cc(CN4CC(OC)C4)ccn3)c2s1 | 0.12 (≈ 0.225 µM) | 0.12 (≈ 0.225 µM) | 2 (≈ 3.75 µM) | 0.25 | 0.011 | 0.11 |  | 
2 | CCNC(=O)Nc1nc2cc(-c3cnc(C(O)C(C)(C)C)nc3)cc(-c3ccccn3)c2s1 (racemic) | 0.12 (≈ 0.259 µM) | 0.12 (≈ 0.259 µM) |  | 2 | 0.012 |  | 0.25 (≈ 0.54 µM) | 2 (≈ 4.32 µM)
3 | CCNC(=O)Nc1nc2cc(-c3cnc(C(O)C4CC4)nc3)cc(-c3ccccn3)c2s1 (racemic) | 0.06 (≈ 0.134 µM) | 0.06 (≈ 0.134 µM) | 0.5 (≈ 1.12 µM) | 0.25 | 0.008 |  | 0.25 (≈ 0.56 µM) | 1 (≈ 2.24 µM)
4 | CCNC(=O)Nc1nc2cc(-c3cnc([C@@H](O)[C@@H](C)O)nc3)cc(-c3ccccn3)c2s1 (racemic) | 0.25 (≈ 0.555 µM) | 0.12 (≈ 0.266 µM) | 1 (≈ 2.22 µM) | 0.25 | 0.007 |  | 1 (≈ 2.22 µM) | 1 (≈ 2.22 µM)
5 | CCNC(=O)Nc1nc2cc(-c3cnc([C@@H](O)[C@H](O)C(F)(F)F)nc3)cc(-c3ccccn3)c2s1 (racemic) | 0.06 (≈ 0.119 µM) | 0.12 (≈ 0.238 µM) | 0.5 (≈ 0.991 µM) | 0.25 | 0.005 |  | 0.25 (≈ 0.496 µM) | 1 (≈ 1.98 µM)
6 | CCNC(=O)Nc1nc2cc(-c3cnc(C4(O)CCOCC4)nc3)cc(-c3ccccn3)c2s1 | 0.06 (≈ 0.126 µM) | 0.12 (≈ 0.252 µM) | 1 (≈ 2.1 µM) | 0.12 | 0.005 |  | 0.25 (≈ 0.525 µM) | 2 (≈ 4.2 µM)
7 | CCCC(O)c1ncc(-c2cc(-c3ccccn3)c3sc(NC(=O)NCC)nc3c2)cn1 (racemic) | 0.03 (≈ 0.0669 µM) | 0.06 (≈ 0.134 µM) | 1 (≈ 2.23 µM) | 0.25 | 0.007 |  | 0.25 (≈ 0.557 µM) | 2 (≈ 4.46 µM)
8 | CCNC(=O)Nc1nc2cc(-c3cnc(C(O)CN4CCOCC4)nc3)cc(-c3ccccn3)c2s1 (racemic) | 0.12 (≈ 0.237 µM) | 0.12 (≈ 0.237 µM) | 2 (≈ 3.96 µM) | 0.25 | 0.011 |  | 1 (≈ 1.98 µM) | 2 (≈ 3.96 µM)
9 | CCNC(=O)Nc1nc2cc(-c3cnc(C4(O)CCNCC4)nc3)cc(-c3ccccn3)c2s1 | 8 (≈ 16.8 µM) | 2 (≈ 4.21 µM) | > 16 | 4 | 0.01 |  | > 16 | > 16
10 | CCNC(=O)Nc1nc2cc(-c3cnc(C4(O)CCOCC4O)nc3)cc(-c3ccccn3)c2s1 (racemic) | 0.5 (≈ 1.02 µM) | 0.12 (≈ 0.244 µM) | 2 (≈ 4.06 µM) | 0.5 | 0.009 |  | 4 (≈ 8.12 µM) | 2 (≈ 4.06 µM)
11 | CCNC(=O)Nc1nc2cc(-c3cnc(C4(O)CCCCC4)nc3)cc(-c3ccccn3)c2s1 | 8 (≈ 16.9 µM) | 8 (≈ 16.9 µM) | > 16 |  | 0.054 |  | > 16 | > 16
12 | CCNC(=O)Nc1nc2cc(-c3cnc(C4(O)CNC4)nc3)cc(-c3ccccn3)c2s1 | > 16 | 8 (≈ 17.9 µM) | > 16 | > 16 | 0.029 |  | > 16 | > 16
13 | CCNC(=O)Nc1nc2cc(-c3cnc(C4(O)COC4)nc3)cc(-c3ccccn3)c2s1 | 0.06 (≈ 0.134 µM) | 0.12 (≈ 0.268 µM) | 0.5 (≈ 1.11 µM) | 0.12 | 0.006 |  | 0.5 (≈ 1.11 µM) | 2 (≈ 4.46 µM)
14 | CCNC(=O)Nc1nc2cc(-c3cnc(C(O)(CC)CC)nc3)cc(-c3ccccn3)c2s1 | 0.25 (≈ 0.54 µM) | 0.5 (≈ 1.08 µM) | 8 (≈ 17.3 µM) | 4 | 0.017 |  | 1 (≈ 2.16 µM) | 8 (≈ 17.3 µM)
